Results as given in ChEMBL document CHEMBL1138782, “Toward a novel metal-based chemotherapy against tropical diseases. 7. Synthesis and in vitro antimalarial activity of new gold-chloroquine complexes” (J Med Chem, 2004).

System: Cell line
Assay: Parasitaemia for Plasmodium falciparum in human erythrocytes after 3 hrs incubation with 100 uM compound
Assay type: functional
In short: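 Uninfected RBCs preincubated 3 h at 37 °C with 100 µM compound, washed in RPMI medium, then placed 6 h with RBCs carrying 44–48 h schizonts of synchronized K1 culture (plasmagel and sorbitol synchronization); reinvasion read as resulting parasitemia (%).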

CCN(CC)CCCC(C)Nc1ccnc2cc(Cl)ccc12.O=P(O)(O)O.O=P(O)(O)O (stereo unspecified) [CHLOROQUINE PHOSPHATE]
Parasitemia: 5.67%
